Here are results for one compound from BindingDB's records for PubMed 36228194 (University of Bayreuth, 2022).

The assay deals with T1, NAD-dependent protein deacetylase sirtuin-3, mitochondrial (Homo sapiens, UniProt Q9NTG7).
T1 sequence (Q9NTG7 whole entry): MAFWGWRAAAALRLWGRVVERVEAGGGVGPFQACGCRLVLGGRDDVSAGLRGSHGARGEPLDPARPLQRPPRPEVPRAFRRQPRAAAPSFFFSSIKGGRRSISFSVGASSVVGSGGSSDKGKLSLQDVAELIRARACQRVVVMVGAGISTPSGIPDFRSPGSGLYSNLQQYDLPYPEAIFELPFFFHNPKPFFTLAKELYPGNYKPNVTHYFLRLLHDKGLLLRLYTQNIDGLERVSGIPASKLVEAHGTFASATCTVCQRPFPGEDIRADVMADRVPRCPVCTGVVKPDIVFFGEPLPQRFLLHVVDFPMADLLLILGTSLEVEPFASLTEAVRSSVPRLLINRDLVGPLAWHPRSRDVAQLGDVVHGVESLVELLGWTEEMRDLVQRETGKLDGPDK
The assay can be described thus: Activation of N-terminal his-tagged human SIRT3 (114 to 380 residues) expressed in Escherichia coli in presence of NAD+ by Mass spectrometry assay. The procedure, abridged: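 Mass-spectrometric deacetylation assay using coupled-assay components (1.5 µM Sirt3, 50 µM peptide, 100 µM NAD+, compound 100 µM) in 50 mM Na-phosphate pH 7.8 plus 0.05 µg/µL PNCA to remove nicotinamide; product and substrate peptides quantified.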

What is called EC50 is the concentration at which the effect is half-maximal. As for `CCOC(=O)C1=CN(C(=O)c2cc(OC)c(OC)c(OC)c2)C=C(C(=O)OCC)C1c1ccccc1`, the EC50 was found to be 100 µM.
